Laboratory results from PubChem BioAssay.
Activity calls are given as the source filed them.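 The calls were made as follows, unless noted: active = viability at or below 30% in both replicate assays; inconclusive = viability at or below 30% in just one of the two assays; inactive = the rest.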

How the values were obtained:
[1] = reducers of endogenous Her2 protein level, primary screen, SKBR3 breast tumor cells, AlphaScreen, ATP viability (AID 461;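 active = Her2 level under about 52% in both replicate screens, with viability over 70% of control, limit read from the data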;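 as to Her2 level: lower value means less Her2 protein in the cells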;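 as to viability: percent of carrier control wells set as 100% viability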); conditions: 18-24 h, measured here: SKBR3 viability, ATP luminescence, at 10 µM
[2] = target: Receptor tyrosine-protein kinase erbB-2 (Homo sapiens) (UniProt P04626); test: as above; conditions: 18-24 h, at 10 µM, stronger effect = lower value
Chain of Receptor tyrosine-protein kinase erbB-2 (Homo sapiens) (P04626 whole entry, looked up): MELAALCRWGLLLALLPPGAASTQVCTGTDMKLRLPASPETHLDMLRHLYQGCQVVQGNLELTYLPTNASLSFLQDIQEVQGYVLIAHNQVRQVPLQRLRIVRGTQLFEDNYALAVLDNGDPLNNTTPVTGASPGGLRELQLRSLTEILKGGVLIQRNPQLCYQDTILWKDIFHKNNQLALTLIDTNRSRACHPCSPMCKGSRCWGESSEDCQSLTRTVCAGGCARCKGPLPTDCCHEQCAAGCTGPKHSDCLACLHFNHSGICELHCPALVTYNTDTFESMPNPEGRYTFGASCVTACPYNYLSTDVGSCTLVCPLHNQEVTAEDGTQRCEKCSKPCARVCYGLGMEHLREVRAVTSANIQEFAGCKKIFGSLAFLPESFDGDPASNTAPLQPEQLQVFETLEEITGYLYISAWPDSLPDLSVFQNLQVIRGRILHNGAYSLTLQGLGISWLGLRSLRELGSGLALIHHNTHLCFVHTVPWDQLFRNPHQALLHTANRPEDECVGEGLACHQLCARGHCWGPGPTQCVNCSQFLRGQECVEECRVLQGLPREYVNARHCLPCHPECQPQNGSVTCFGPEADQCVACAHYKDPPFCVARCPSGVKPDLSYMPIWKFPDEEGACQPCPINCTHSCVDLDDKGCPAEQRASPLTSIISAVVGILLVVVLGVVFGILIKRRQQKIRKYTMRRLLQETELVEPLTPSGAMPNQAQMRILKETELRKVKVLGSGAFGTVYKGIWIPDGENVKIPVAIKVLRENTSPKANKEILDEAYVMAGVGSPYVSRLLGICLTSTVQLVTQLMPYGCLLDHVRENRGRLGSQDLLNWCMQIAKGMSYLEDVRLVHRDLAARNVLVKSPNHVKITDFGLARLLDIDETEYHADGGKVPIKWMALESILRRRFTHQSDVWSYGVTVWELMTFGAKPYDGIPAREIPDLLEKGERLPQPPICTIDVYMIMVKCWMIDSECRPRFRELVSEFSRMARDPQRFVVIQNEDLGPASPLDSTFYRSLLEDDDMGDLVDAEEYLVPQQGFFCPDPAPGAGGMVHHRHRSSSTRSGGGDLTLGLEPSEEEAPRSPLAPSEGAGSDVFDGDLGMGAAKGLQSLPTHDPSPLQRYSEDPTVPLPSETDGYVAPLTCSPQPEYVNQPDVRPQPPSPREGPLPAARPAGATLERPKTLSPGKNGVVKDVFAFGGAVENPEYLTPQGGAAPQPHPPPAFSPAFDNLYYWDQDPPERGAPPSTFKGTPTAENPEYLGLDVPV

[3] = SK-BR-3 cell growth inhibitors, pilot screen, 24 h, human (AID 572;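 active = viability at or below 10% of carrier control in both of two separate runs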;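 also: compound exposure lasted between 18 and 24 h rather than exactly 24 h; 100% = carrier-treated control wells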); conditions: SK-BR-3 viability, CellTiter-Glo luminescence, at 10 µM, stronger effect = lower value
[4] = HUVEC growth inhibition – cell-based, human, primary screen (AID 575); conditions: HUVEC proliferation, CellTiter-Glo luminescence, 72 h; at 10 µM; stronger effect = lower value;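 also: 100% = median of untreated cell wells with 0.1% DMSO on each plate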
Method in brief: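 material = primary HUVEC, no more than 12 passages | input = 1250 cells per well | controls = vehicle and MePR control wells | measured by = CTG luminescence | times = 72 h compound incubation | format = collagen-coated 384-well format | read-out = % viability vs DMSO wells | doses = single 10 µM dose, 0.1% DMSO, from 5x medium stock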

[5] = growth inhibitors of H69AR lung tumor, primary screen, human, duplicate replicates (AID 580;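 active = viability at or under a set limit in both replicates, limit being median viability minus 3 SD, cut at about 48% in these data, passing the limit was not always enough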;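 also: 100% = mean luminescence of untreated wells and 0% = no signal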); conditions: H69AR lung tumor cells viability, ATP luminescence, 72 h; at 10 µM; stronger effect = lower value
[6] = reversal of MRP1-mediated doxorubicin resistance, pilot screen, H69AR cells, doxorubicin co-treatment (AID 601;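 active = viability loss from added drug above about 55%, and viability with drug at most 40%, in both replicates, limit read from the data, passing the limit was not always enough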); conditions: CellTiter-Glo, 72 h, at 10 µM; for differential viability (reversal): stronger effect = higher value
[7] = 384-well plate pilot, post-Golgi transport modulator project, inhibition of yeast transport mutant growth (AID 636; in the data active = inhibition above about 31%); conditions: absorbance 615 nm, about 18 h, stronger effect = higher value
[8] = growth suppression of yeast trafficking mutant, preliminary HTS, modulators of trafficking downstream of Golgi apparatus project, 1536-format plate, OD 615 nm (AID 637; in the data active = inhibition above about 30%); conditions: yeast transport mutant growth, absorbance 615 nm, 18 h; stronger effect = higher value
[9] = H69AR cells + 2 uM doxorubicin, measured here: viability with 2 uM doxorubicin, stronger effect = lower value
[10] = H69AR cells, compound alone cytotoxicity

SMILES | viability [1] | Her2 level [2] | viability [3] | viability [4] | viability [5] | differential viability (reversal) ([6]; H69AR cells + 2 uM doxorubicin) | viability [6, 9] | viability [6, 10] | inhibition [7] | inhibition [8]
C#CCN1C(=O)C(O)(CC(=O)c2cccc(OC)c2)c2ccccc21 (stereo not given) | 100% | 84% (inactive) | 100% (inactive) | 93.3% (inactive) | 21.7% (active) | -16.6% (inactive) | 38.3% | 21.7% | -7.03% (inactive) | 1.67% (inactive)
CCc1nnc2c3cnn(-c4ccccc4)c3ncn12 | 93.5% | 95% (inactive) | 93.5% (inactive) | 102% (inactive) | 110% (inactive) | 15.1% (inactive) | 94.6% | 110% | -3.92% (inactive) | 2.38% (inactive)
O=C(c1ccc(Cl)c(Cl)c1)N1CCOCC1 | 102% | 103% (inactive) | 102% (inactive) | 91.7% (inactive) | 92.3% (inactive) | -5.39% (inactive) | 97.7% | 92.3% | -0.66% (inactive) | -10.8% (inactive)
COc1ccccc1-n1cnc(N)c1C(C)=O | 110% | 103% (inactive) | 110% (inactive) | 105% (inactive) | 103% (inactive) | -0.75% (inactive) | 104% | 103% | -4.21% (inactive) | 7.7% (inactive)
COc1ccc(N2C(=O)CC(N3CCN(c4ccccc4F)CC3)C2=O)cc1 (stereo not given) | 88% | 98% (inactive) | 88% (inactive) | 91.1% (inactive) | 105% (inactive) | 2.14% (inactive) | 103% | 105% | -1.07% (inactive) | 2.26% (inactive)
CSC1=C(C#N)C(c2ccc(Cl)cc2)C2=C(CC(C)(C)CC2=O)N1 (stereo not given) | 102% | 95% (inactive) | 102% (inactive) | 72.1% (inactive) | 66% (inactive) | 32.4% (inactive) | 33.6% | 66% | -3.92% (inactive) | -1.48% (inactive)
CCOCCCNc1ncnc2c1[nH]c1ccccc12 | 99% | 96.5% (inactive) | 99% (inactive) | 89.5% (inactive) | 90.3% (inactive) | -13.3% (inactive) | 104% | 90.3% | -2.63% (inactive) | 1.31% (inactive)
CCCCP(=O)(CCCC)Cc1ccccc1O | 99.5% | 104% (inactive) | 99.5% (inactive) | 103% (inactive) | 97.1% (inactive) | 7.29% (inactive) | 89.8% | 97.1% | -5.32% (inactive) | -6.07% (inactive)
CC(=O)Nc1ccc(Cl)c(C(N)=O)c1 | 110% | 108% (inactive) | 110% (inactive) | 97.1% (inactive) | 95.3% (inactive) | 8.55% (inactive) | 86.8% | 95.3% | -3.68% (inactive) | 6.07% (inactive)
COC(=O)c1c(-c2cccs2)csc1NC(=O)CN1CCOCC1 | 103% | 98.5% (inactive) | 103% (inactive) | 86.6% (inactive) | 82.1% (inactive) | 0.685% (inactive) | 81.4% | 82.1% | -0.13% (inactive) | -1.13% (inactive)
O=S(=O)(NCCc1ccccn1)c1cccs1 | 99% | 93% (inactive) | 99% (inactive) | 97.4% (inactive) | 101% (inactive) | 2.29% (inactive) | 98.3% | 101% | -7.07% (inactive) | 4.1% (inactive)
CCOC(=O)C(C)(C)Sc1nc2c(cnn2-c2ccc(C)cc2)c(=O)[nH]1 | 99% | 100% (inactive) | 99% (inactive) | 90.4% (inactive) | 79.9% (inactive) | -16.5% (inactive) | 96.3% | 79.9% | -1.95% (inactive) | -0.79% (inactive)
CCN(CC)CCN1C(=O)C(O)=C(C(=O)c2ccco2)C1c1ccccn1 (stereo not given) | 109% | 93% (inactive) | 109% (inactive) | 88.9% (inactive) | 97.7% (inactive) | 1.63% (inactive) | 96% | 97.7% | -3.82% (inactive) | 5.08% (inactive)
CCOc1ccc(S(=O)(=O)N2CCN(C(=O)c3cccn3C)CC2)cc1 | 101% | 78.5% (inactive) | 101% (inactive) | 101% (inactive) | 97.3% (inactive) | 9.79% (inactive) | 87.5% | 97.3% | -9.04% (inactive) | -2.86% (inactive)
CC(C)OC(=O)CSc1nnc(-c2ccco2)n1N | 99.5% | 112% (inactive) | 99.5% (inactive) | 90.4% (inactive) | 107% (inactive) | 14% (inactive) | 93.2% | 107% | -5% (inactive) | -5.33% (inactive)
Nc1ccc(-c2ccc(N)cc2C(F)(F)F)c(C(F)(F)F)c1 | 94% | 80% (inactive) | 94% (inactive) | 75.1% (inactive) | 68.6% (inactive) | -13.7% (inactive) | 82.3% | 68.6% | -0.65% (inactive) | -0.66% (inactive)

SMILES | viability [1] | Her2 level [2] | viability [3] | viability [4] | viability [5] | differential viability (reversal) ([6]; H69AR cells + 2 uM doxorubicin) | viability [6, 9] | viability [6, 10] | inhibition [7] | inhibition [8]
Cc1nn(-c2ccccc2)c(C)c1C(=O)OCC(=O)c1c(N)n(CC(C)C)c(=O)n(C)c1=O | 104% | 74% (inactive) | 104% (inactive) | 64.3% (inactive) | 77.8% (inactive) | -24.7% (inactive) | 102% | 77.8% | -8.4% (inactive) | 4.75% (inactive)
CCOC(=O)c1c(NC(=O)CSc2nnc(-c3ccc(OC)cc3)o2)sc2c1CCC2 | 88% | 100% (inactive) | 88% (inactive) | 76.1% (inactive) | 82.1% (inactive) | -8.29% (inactive) | 90.4% | 82.1% | -0.26% (inactive) | -1.77% (inactive)
CC(C)(C)c1cc(C(=S)N2CCN(CCO)CC2)cc(C(C)(C)C)c1O | 123% | 86% (inactive) | 123% (inactive) | 94.7% (inactive) | 96.2% (inactive) | 17.4% (inactive) | 78.8% | 96.2% | -6.13% (inactive) | 2.42% (inactive)
CN(Cc1ccco1)C(=O)Cn1c(=O)oc2cc(S(=O)(=O)NCc3ccccc3)ccc21 | 92% | 85.5% (inactive) | 92% (inactive) | 96.4% (inactive) | 89.8% (inactive) | -3.67% (inactive) | 93.4% | 89.8% | -2.67% (inactive) | 1.8% (inactive)
O=C(CN1CCC(NC(=O)c2ccc(F)cc2)CC1)NCc1ccccc1F | 96.5% | 98.5% (inactive) | 96.5% (inactive) | 91.5% (inactive) | 103% (inactive) | 3.44% (inactive) | 100% | 103% | -5.6% (inactive) | -0.63% (inactive)
Nn1c(CSc2nc3ccccc3o2)nnc1CSc1nc2ccccc2o1 | 86% | 94.5% (inactive) | 86% (inactive) | 115% (inactive) | 103% (inactive) | 24.1% (inactive) | 78.6% | 103% | -4.4% (inactive) | -1.8% (inactive)
CCc1cccc(NC(=O)C2CCCN(S(=O)(=O)c3c(C)[nH]c(=O)[nH]c3=O)C2)c1 (stereo not given) | 89.5% | 82% (inactive) | 89.5% (inactive) | 97% (inactive) | 95% (inactive) | 6.79% (inactive) | 88.2% | 95% | -2.89% (inactive) | -3.83% (inactive)
Cc1nc(N2CCOCC2)[nH]c(=O)c1CCC(C)C | 120% | 82% (inactive) | 120% (inactive) | 87.7% (inactive) | 91.9% (inactive) | 0.88% (inactive) | 91% | 91.9% | -1.58% (inactive) | 1.11% (inactive)
CCCn1c2c(c(O)c(C(=O)Nc3ccc(C)cn3)c1=O)CCCC2 | 102% | 82.5% (inactive) | 102% (inactive) | 96.8% (inactive) | 88% (inactive) | -9.88% (inactive) | 97.9% | 88% | -2.89% (inactive) | -5.81% (inactive)
O=C(CSc1ncnc2c1cnn2-c1ccccc1)Nc1ccccc1 | 96% | 88% (inactive) | 96% (inactive) | 63.1% (inactive) | 79.7% (inactive) | 7.43% (inactive) | 72.2% | 79.7% | -7.95% (inactive) | 2.22% (inactive)
COc1ccc(C2CC(=O)C(C=NCCN3CCOCC3)=C(O)C2)cc1 (stereo not given) | 87.5% | 87% (inactive) | 87.5% (inactive) | 85.7% (inactive) | 98.5% (inactive) | 2.73% (inactive) | 95.8% | 98.5% | -0.79% (inactive) | 8.69% (inactive)
CCN1C(=O)CC(C(=O)Nc2ccc(F)cc2)SC1=Nc1ccc2c(c1)OCO2 (stereo not given) | 136% | 97% (inactive) | 136% (inactive) | 79.7% (inactive) | 86.4% (inactive) | 6.02% (inactive) | 80.4% | 86.4% | -2.53% (inactive) | -1.61% (inactive)
COc1cc(NC(=O)NC(C)(C(F)(F)F)C(F)(F)F)cc(OC)c1OC | 138% | 106% (inactive) | 138% (inactive) | 91.1% (inactive) | 99.5% (inactive) | -2.39% (inactive) | 102% | 99.5% | -4.08% (inactive) | 11.3% (inactive)
COc1cc(NC(=O)Cc2nn(C)c(=O)c3ccccc23)cc(OC)c1 | 87.5% | 91.5% (inactive) | 87.5% (inactive) | 73% (inactive) | 84.3% (inactive) | -2.83% (inactive) | 87.1% | 84.3% | -2.24% (inactive) | -2.9% (inactive)
CCN(Cc1nc2ccccc2c(=O)[nH]1)Cc1cc(=O)oc2cc(C)c(C)cc12 | 107% | 102% (inactive) | 107% (inactive) | 63% (inactive) | 62.9% (inactive) | 21% (inactive) | 42% | 62.9% | -4.68% (inactive) | -1.67% (inactive)
